Test results reported in ChEMBL document CHEMBL1629514, “Synthesis, biological activity, and evaluation of the mode of action of novel antitubercular benzofurobenzopyrans substituted on A ring” (Eur J Med Chem, 2010).
≈ marks a conversion by molar mass, not a printed value.

Key:
[1] = test system: Mycobacterium tuberculosis; test: Antimycobacterial activity against Mycobacterium tuberculosis; format: functional
[2] = test system: Mycolicibacterium smegmatis; test: Antimycobacterial activity against Mycobacterium smegmatis; format: functional
[3] = test system: Mycobacterium tuberculosis; test: Antimycobacterial activity against Mycobacterium tuberculosis H37Rv after 6 days by Microdilution Resazurin assay; format: functional; conditions: 144 h
Procedure, shortened: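 M. tuberculosis H37Rv grown in 7H9 with 10% ADC enrichment. Two-fold serial dilutions from 500 to 0.9 µg/mL, using DMSO stocks, in 7H9. Incubated at 37 °C for 6 days, then 0.01% resazurin added and incubated a further 24 h. MIC is the lowest concentration preventing the blue-to-pink colour change. DMSO growth controls and isoniazid (1 µg/mL to 1 ng/mL) were included.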

[4] = Selectivity index, ratio of IC50 for african green monkey VERO cells to MIC95 for Mycobacterium tuberculosis H37Rv; format: functional
Procedure, shortened: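 VERO cells grown in DMEM with 10% FBS at 37 °C and 5% CO2. Seeded at 2×10^4 cells/mL and allowed to attach for 3 h. Compounds added at 10^-8 to 10^-4 M (DMSO ≤0.4% v/v) and cells counted by hemocytometer after 48 h. IC50 from means of two experiments in duplicate. SI is VERO IC50 divided by the M. tuberculosis MIC95.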

Vero = test: Cytotoxicity against african green monkey Vero cells assessed as cell growth after 48 hrs by hemocytometry; format: cell-based; conditions: Chlorocebus sabaeus
Procedure, shortened: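 VERO cells grown in DMEM with 10% v/v FBS plus penicillin/streptomycin, 37 °C, humidified 5% CO2. Log-phase cells seeded in 24-well plates and allowed to attach 3 h. Compounds diluted in DMSO (final ≤0.4% v/v) and tested at 10^-8 to 10^-4 M. Cells counted after 48 h. Two experiments in duplicate; mean used to derive IC50.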

[5] = test system: Mycolicibacterium smegmatis; test: Antimycobacterial activity against Mycobacterium smegmatis mc2155 assessed as inhibition of mycolic acid biosynthesis at 1 to 25 ug/ml after 15 mins; format: functional
Procedure, shortened: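 Cell-free assay on cell wall extracts from bacteria washed in phosphate buffer and disrupted at 0.8 kbar, using 500 µg extract protein. Buffer was 100 mM potassium phosphate pH 7.0 with 3 mM MgCl2, 7 mM KHCO3, 7 mM ATP and 0.7 mM CoASH. Compounds (5% v/v DMSO final) preincubated 15 min at 37 °C, then [1-14C]acetate added for 60 min at 37 °C. Reactions saponified and mycolate profiles run on TLC; % inhibition taken against control. Thiolactomycin was the reference, run at two concentrations.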

Work on `CC1(C)C=Cc2c(ccc3oc4ccncc4c23)O1` yielded an MIC95 [1] of 16 µg/mL (≈ 63.7 µM) and an MIC95 [2] of 8 µg/mL (≈ 31.8 µM).

With `COc1ccc2oc3cc4c(cc3c2c1)OC(C)(C)C=C4` the MIC95 [3] was 89 µM (≈ 24.9 µg/mL) and the “Selectivity Index” value [4] was 83.2.

Work on `CC(=O)c1ccc2oc3ccc4c(c3c2c1)CCC(C)(C)O4` yielded an MIC95 [3] greater than 340 µM.

In the case of `CC1(C)C=Cc2c(ccc3oc4ccc(Cl)cc4c23)O1`, the MIC95 [3] is reported as 353 µM (≈ 101 µg/mL), the IC50 (Vero) is reported as 290 µM and the “Selectivity Index” value [4] is reported as 0.8.

In the case of `CC1(C)C=Cc2c(ccc3oc4c(Cl)cccc4c23)O1`, the MIC95 [3] is reported as 87.5 µM (≈ 24.9 µg/mL), the IC50 (Vero) is reported as 100 µM and the “Selectivity Index” value [4] is reported as 1.2.

In the case of `COc1ccc2oc3ccc4c(c3c2c1)C=CC(C)(C)O4`, the MIC95 [3] is reported as 45 µM (≈ 12.6 µg/mL), the “inhibition (INH)” value [5] is reported as greater than 60% and the IC50 (Vero) is reported as 100 µM. For the same compound, the “Selectivity Index” value [4] was 2.2.

In the case of `CC(=O)c1ccc2oc3ccc4c(c3c2c1)C=CC(C)(C)O4`, the MIC95 [3] is reported as greater than 1710 µM.

For `COc1cccc2oc3ccc4c(c3c12)C=CC(C)(C)O4`, the MIC95 [3] was 45 µM (≈ 12.6 µg/mL), the “inhibition (INH)” value [5] was greater than 60% and the IC50 (Vero) was 280 µM. For the same compound, the “Selectivity Index” value [4] was 6.2.

For `COc1ccc2c(c1)oc1ccc3c(c12)C=CC(C)(C)O3`, the MIC95 [3] was 89 µM (≈ 24.9 µg/mL), the “inhibition (INH)” value [5] was greater than 60% and the IC50 (Vero) was 100 µM. The “Selectivity Index” value [4] was 1.1.

In the case of `CC1(C)C=Cc2c(ccc3oc4c(O)cccc4c23)O1`, the MIC95 [3] is reported as 23.5 µM (≈ 6.26 µg/mL), the IC50 (Vero) is reported as 3.3 µM and the “Selectivity Index” value [4] is reported as 0.1.

In the case of `NNC(=O)c1ccncc1` [ISONIAZID], the MIC95 [3] is reported as 1.8 µM (≈ 0.247 µg/mL) and the IC50 (Vero) is reported as greater than 100 µM.

In the case of `COc1cccc2c1C(=O)c1c(O)c3c(c(O)c1C2=O)C[C@@](O)(C(=O)CO)C[C@@H]3O[C@H]1C[C@H](N)[C@H](O)[C@H](C)O1` [DOXORUBICIN], the IC50 (Vero) is reported as 3.6 µM.

In the case of `CC1(C)C=Cc2c(ccc3oc4cc(O)ccc4c23)O1`, the MIC95 [3] is reported as 23.5 µM (≈ 6.26 µg/mL), the IC50 (Vero) is reported as 9.2 µM and the “Selectivity Index” value [4] is reported as 0.4.

With `CC1(C)C=Cc2c(ccc3oc4ccccc4c23)O1` the MIC95 [3] was 100 µM (≈ 25 µg/mL), the IC50 (Vero) was 320 µM and the “Selectivity Index” value [4] was 3.2.

`CC1(C)C=Cc2c(ccc3oc4cc(-c5ccc6c(c5)oc5ccc7c(c56)C=CC(C)(C)O7)ccc4c23)O1` showed an MIC95 [3] greater than 200 µM.

With `CC1(C)C=Cc2c(ccc3oc4cc(Br)ccc4c23)O1` the MIC95 [3] was 37.5 µM (≈ 12.3 µg/mL) and the “Selectivity Index” value [4] was 93.3.

In the case of `CC1(C)C=Cc2c(ccc3oc4ccc(O)cc4c23)O1`, the MIC95 [3] is reported as 47 µM (≈ 12.5 µg/mL), the IC50 (Vero) is reported as 5 µM and the “Selectivity Index” value [4] is reported as 0.1.

For `CC1(C)CCc2c(ccc3oc4ccc(O)cc4c23)O1`, the MIC95 [3] was 46.5 µM (≈ 12.5 µg/mL), the IC50 (Vero) was 18 µM and the “Selectivity Index” value [4] was 0.4.

For `CC1(C)C=Cc2c(ccc3c2oc2ccc4c(c23)C=CC(C)(C)O4)O1`, the MIC95 [3] was greater than 300 µM.

With `CC1(C)C=Cc2c(ccc3oc4cccc(Cl)c4c23)O1` the MIC95 [3] was 43.8 µM (≈ 12.5 µg/mL), the IC50 (Vero) was 100 µM and the “Selectivity Index” value [4] was 2.3.

In the case of `CC1(C)C=Cc2c(ccc3oc4cccc(O)c4c23)O1`, the MIC95 [3] is reported as 95 µM (≈ 25.3 µg/mL), the IC50 (Vero) is reported as 9.1 µM and the “Selectivity Index” value [4] is reported as 0.1.

In the case of `COc1cccc2c1oc1ccc3c(c12)C=CC(C)(C)O3`, the MIC95 [3] is reported as 45 µM (≈ 12.6 µg/mL), the “inhibition (INH)” value [5] is reported as greater than 60% and the IC50 (Vero) is reported as 100 µM. For the same compound, the “Selectivity Index” value [4] was 2.2.
